# Screens deposited in PubChem by several laboratories.
# Vif inh – HIV Vif self-association inhibitors, primary screen, imaging, HEK293T, single point. HEK293T cells, Vif self-association by quenched fluorescence, 24 h. inhibition, % at 7.49 µM. 340,000 compounds, 0.35% hits. AID 602346, 2012; in the data active means inhibition above about 50%, passing the limit was not always enough; inconclusive means no clear call, values can overlap the other calls; inactive means below about 31%
# DSG3 Ab inh – inhibitors of pemphigus antibody binding to DSG3, primary screen, biochemical, bead-based, flow cytometry, scFv-GFP. DSG3-coupled beads, scFv-anti-DSG3-GFP binding; hits give low values. binding (percent of control), % at 10 µM. AID 588358, 2011. 310,000 compounds, 0.48% hits. Desmoglein-3 (Homo sapiens), P32926;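 active means binding more than 3 SD below its plate's average and above zero; inconclusive means below that plate limit but binding exactly zero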;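 further: hits lower antibody fragment binding to DSG3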
# Myeloid diff 2 – induction of myeloid progenitor differentiation, primary screen, cell-based, flow cytometry, MLPCN library | ER-HoxA9 myeloid progenitors, lysozyme-GFP differentiation | calls only at 10 µM | 360,000 compounds, 1% hits | AID 624256, 2012;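 active means normalized GFP-positive differentiation at or above the plate's own cutoff, the solvent-only control mean plus 3 SD; inconclusive means no clear call, values can overlap the other calls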;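 further: cells exposed to compound for four days before flow analysis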
# T cell modulator – modulators of CD8 T cell-vesicle binding, primary screen, mouse 2C CD8+ T cells, flow cytometry; 2C CD8+ T cell-vesicle binding; hits give low values; response (vesicle binding), % at 7 µM; 330,000 compounds, 0.068% hits;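 active means response, share of CD8 T cells binding vesicles, and their 90th percentile fluorescence all below set limits, cut at about 80% in these data, passing the limit was not always enough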;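 further: values below 100% mean blocked vesicle binding to the CD8+ T cells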
#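 incubation = binding step 1.5 h, 37 °C, antibody labelling 20 min, ice | test system = 2C mouse CD8+ T cells | read-out basis = percent CD8+ FL2 mean versus row control | controls = Peptide-free naked vesicles (low) and QL9 vesicles with 0.7% DMSO vehicle (high) | detection = flow cytometry of vesicle-bound cells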
# Starred values were filed as active, the others as inactive; i = inactive; ? = inconclusive; / = no result shown; + = active, no number. Most compounds without a hit are left out; they make up all but 1.7% or so of the library.
SMILES,Vif inh,DSG3 Ab inh,Myeloid diff 2,T cell modulator
O=C(Nc1ccc(F)cc1)C(c1ccncc1)N1CCN(CC(=O)N2CCCC2)CC1 (configuration not stated),/,/,i,/
Cc1nc2ccccc2cc1C(=O)N/N=C/c1ccco1,-2,86,i,170
O=C(NCc1ccc(Cl)cc1)N1CCOCC1,50*,84,i,144
COc1ccc(N=C2S/C(=C\c3ccc(OCC(=O)O)cc3)C(=O)N2CCc2c[nH]c3ccccc23)cc1,-4,46*,i,/
CCN(CC)c1ccc2c(C)c(Cl)c(=O)oc2c1,4,94,i,192
CCCCn1c(-c2ccco2)n[nH]c1=S,15,113,i,67
CC(C)CCNC(=O)NC(=O)COC(=O)/C=C/c1cccc([N+](=O)[O-])c1,-4,/,+,423
Nc1nc(-c2ccccc2)cs1,-1,99,i,292
CCN1CCN(S(=O)(=O)Cc2ccccc2Cl)CC1,-1,110,i,747
CCOC(=O)c1cc(-c2ccc(/C=C3/C(=O)N(c4ccc(C(=O)O)cc4)N=C3C)o2)ccc1Cl,-3,63*,+,235
CC(OC(=O)c1cccc(-n2cnnn2)c1)C(=O)Nc1ccc(F)c(F)c1F (configuration not stated),-3,106,i,/
Cc1nc2ncccn2c1-c1csc(Nc2ccccc2)n1,-2,131,i,97
CC[n+]1c(/C=C/N(C)c2ccccc2)oc2ccc(F)cc21,-6,270,?,243
CCCc1nc(SCC(=O)N2CCN(c3ccccc3)CC2)c2c(=O)n(C)c(=O)n(C)c2n1,-1,98,+,504
Cc1c([N+](=O)[O-])cc(S(=O)(=O)Nc2ccncc2)cc1[N+](=O)[O-],66*,103,i,288
CCCCC(=O)N/N=C/c1ccc(-c2ccc([N+](=O)[O-])cc2)o1,-14,99,i,299
O=C(Cc1ccc(NC(=O)C2CCN(C(=O)C3CCCC3)CC2)cc1)Nc1ccc(C(=O)N2CCOCC2)cc1,-3,97,i,/
CCc1ccc(S(=O)(=O)NC2CCCCNC2=O)cc1 (configuration not stated),-8,76*,i,319
O=C(NCc1ccccc1Cl)[C@H]1CCCN1C(=O)[C@H]1CCCN1C(=O)c1ccc(Cl)cc1,/,/,i,/
COc1ccc(C)cc1NC(=O)C1CCN(C(=O)c2ccco2)CC1,54*,/,i,181
O=C(NCCN1CCOCC1)c1cc(S(=O)(=O)NCCCN2CCCC2=O)ccc1Cl,-3,105,i,629
NS(=O)(=O)c1ccc(N=Nc2c(O)ccc3ccccc23)cc1,-14,71*,?,684
O=C(c1ccc2c(c1)OCO2)N(CC1CCCO1)C1(C(=O)NC2CCCC2)CCCCC1 (configuration not stated),69*,74,i,190
CC1(c2ccc(F)cc2)OC(=O)c2c1ccc1ccccc21 (configuration not stated),7,98,i,/
COc1ccccc1CCc1nnc(CCC(=O)NC(C)Cc2ccsc2)o1 (configuration not stated),-1,8.6*,i,616
SMILES,Vif inh,DSG3 Ab inh,Myeloid diff 2,T cell modulator
COc1cc(C(=O)NCCc2ccc(F)cc2)ccc1OCC(=O)N1CCOCC1,-12,86*,i,317
COc1ccccc1C(=O)NC(=S)Nc1ccc(S(=O)(=O)N2CCN(C)CC2)cc1,7,110,i,0.0*
Clc1ccc(C=Cc2ccccn2)cc1,3,93,i,/
CN(CC(=O)Nc1ccccc1Br)C(=O)CNC(=O)c1ccc(Oc2ccccc2)cc1,-25,/,+,746
O=C1CC(=O)N(C2CCCCC2)C(=O)N1c1ccccc1S(=O)(=O)Oc1ccccc1,-2,/,+,/
COc1ccc(COc2ccc3c(C)cc(=O)oc3c2)cc1,-9,106,i,327
CCCCNc1c(-c2ccc(F)cc2)nc2nc(C)cc(C)n12,/,/,i,/
CC(Cc1ccccc1)C(=O)N[C@@H](CO)Cc1ccccc1 (some centres not stated),0,99,+,214
CCCC1=[N+](CC)CCn2c(C)ccc21,-3,100,i,312
CCOC(=O)C(=O)c1csc(NC(=O)COc2ccc(N(C)S(=O)(=O)c3ccc(F)cc3)cc2)n1,3,73*,i,234
CCCCCCN1C[C@H](n2cc(C3CC3)nn2)[C@@H](O)C[C@@H]1c1ccccc1,-2,?,i,/
CC1(C)C(/C=C/C=C/C=C/C=C2\N(CCCCS(=O)(=O)O)c3ccc4ccccc4c3C2(C)C)=[N+](CCCCS(=O)(=O)[O-])c2ccc3ccccc3c21,-7,33*,i,620
Cc1ccc(C)c2[nH]c(=O)c(CN(Cc3ccco3)S(=O)(=O)c3ccc4c(c3)OCCO4)cc12,-10,102,+,255
CCc1nnc(NC(=O)CSc2ccc(-c3ccc(-n4cccn4)cc3)nn2)s1,?,77*,i,615
COc1ccc(-n2c(Cc3cccn3C)nnc2SCC(=O)Nc2ccc(F)cc2F)cc1,8,109,+,71
COc1ccccc1NC(=O)CON=C(N)CC(=O)NC1CCCCC1,-3,102,+,441
O=C(COc1cccc(Cl)c1)Nc1cc(S(=O)(=O)N2CCOCC2)ccc1N1CCOCC1,-1,87,+,452
COc1ccc(C(=O)NNC(=O)c2ccc3ccccc3c2)cc1,-2,96,i,/
O=c1[nH]cnc2nc(-c3ccccc3)c(-c3ccccc3)nc12,20,99,i,283
COCCN1Cc2cccc(C(=O)Nc3ccc(S(=O)(=O)N4CCCCC4)cc3)c2C1=O,16,104,+,215
O=C(COC(=O)c1ccccc1Br)NC1CCCC1,80*,104,+,416
COc1ccc(/C=C2/SC(=O)NC2=O)cc1,/,103,i,276
O=C1Nc2ccccc2C12OCCS2 (configuration not stated),/,/,/,0.0*
CCOC(CCn1c(SCc2cccc([N+](=O)[O-])c2)nc2ccccc2c1=O)OCC,-4,103,+,69
COc1ccc(F)cc1S(=O)(=O)N1CCc2ccccc2C1,-1,99,i,/
N#Cc1sc2nc(-c3cccs3)cc(-c3ccc(F)cc3)c2c1N,-13,111,+,468
CCOc1ccccc1NCc1cc(=O)oc2cc(C)c(O)cc12,3,86*,i,240
CCCCNC(=O)c1nc(C2CCN(S(=O)(=O)c3ccccc3C(F)(F)F)CC2)oc1-c1cccc(C(F)(F)F)c1,/,/,i,/
